# Data from ChEMBL document CHEMBL1138187, “2-(2-Thienyl)-5,6-dihydroxy-4-carboxypyrimidines as inhibitors of the hepatitis C virus NS5B polymerase: discovery, SAR, modeling, and mutagenesis” (J Med Chem, 2006).
# Activity calls are given as the source filed them. No cut-off for these calls is given here.
# Key:
# [1] = biological target: RNA-directed RNA polymerase (Hepacivirus hominis) (UniProt O39930); assay: Inhibition of replication of HCV 1b BK RNA in Huh7 cells at 100 uM in presence of 10% fetal calf serum; format: functional, cell-based; conditions: Huh-7
# Outline: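 Subgenomic HCV RNA replicon in Huh-7 cells, modified Bartenschlager procedure with 10% fetal calf serum; compounds first tested at a fixed 100 µM, with EC50 determined only where inhibition exceeded 50%; values averaged over at least three independent determinations.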
# [2] = biological target: RNA-directed RNA polymerase (Hepacivirus hominis) (UniProt O39930); assay: Inhibitory activity against HCV 1b BK NS5B deltaC55 RNA polymerase at 50 uM; conditions: Hepatitis C virus subtype 1b
# [3] = biological target: RNA-directed RNA polymerase (Hepacivirus hominis) (UniProt O39930); assay: Inhibitory activity against HCV 1b BK NS5B deltaC55 RNA polymerase at 200 uM; conditions: Hepatitis C virus subtype 1b
# [4] = test system: O=c1ccn([C@@H]2O[C@H](COP(=O)(O)OP(=O)(O)OP(=O)(O)O)[C@@H](O)[C@H]2O)c(=O)[nH]1; assay: Activity against HCV 1b BK NS5B deltaC55-R158M mutant RNA polymerase; conditions: Hepatitis C virus subtype 1b
# Outline: (§1)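 HCV 1b-BK NS5B∆C55 (residues 1-536) carrying R158M or R158K, expressed in E. coli BL21(DE3) and purified. Polymerase run on a homopolymeric template RNA with UTP as substrate; IC50 and UTP Km measured in duplicate.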
# [5] = test system: O=c1ccn([C@@H]2O[C@H](COP(=O)(O)OP(=O)(O)OP(=O)(O)O)[C@@H](O)[C@H]2O)c(=O)[nH]1; assay: Activity against HCV 1b BK NS5B deltaC55-R158K mutant RNA polymerase; conditions: Hepatitis C virus subtype 1b; outline: as §1
# [6] = test system: Huh-7; assay: Cytotoxicity against Huh7 cells upto 100 uM; format: functional, cell-based; conditions: Homo sapiens
# [7] = test system: O=c1ccn([C@@H]2O[C@H](COP(=O)(O)OP(=O)(O)OP(=O)(O)O)[C@@H](O)[C@H]2O)c(=O)[nH]1; assay: Activity against HCV 1b BK NS5B deltaC55 RNA polymerase; conditions: Hepatitis C virus subtype 1b
# Outline: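 HCV genotype 1b BK-strain NS5B ΔC55 (residues 1-536) expressed in E. coli BL21(DE3) and purified; activity measured with a homopolymeric RNA template, assay run at pH 7.4 with Mg; IC50 is the mean of at least three independent determinations.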
Molecule,inhibition [1],inhibition [2] [%],other results
CS(=O)(=O)c1nc(O)c(O)c(C(=O)O)n1,inactive,,
CSc1nc(O)c(O)c(C(=O)O)n1,inactive,55,
CCCCc1nc(O)c(O)c(C(=O)O)n1,,0,
O=C(O)c1nc(-c2cccs2)nc(O)c1O,inactive,,
O=C(O)c1nc(-c2ncc[nH]2)nc(O)c1O,,50,
O=C(O)c1nc(-c2nccn2Cc2ccccc2)nc(O)c1O,,30,
O=C(O)c1nc(C2CCCCC2)nc(O)c1O,inactive,,inhibition [3]: 31%
RNA-directed RNA polymerase (Hepacivirus hominis) (from UniProt O39930) UNDEFINED MUTATION,,,Km [4]: 15 µM; Km [5]: 20 µM
O=C(NCc1ccccc1Cl)Nc1ccsc1-c1nc(O)c(O)c(C(=O)O)n1,,,Activity [6]: inactive
O=C(O)c1nc(Cc2ccccc2)nc(O)c1O,,24,
"RNA-directed RNA polymerase (Hepacivirus hominis), O39930",,,Km [7]: 6 µM
O=C(O)c1nc(-c2nccs2)nc(O)c1O,< 20%,,
O=C(Nc1ccsc1-c1nc(O)c(O)c(C(=O)O)n1)OCCc1ccccc1,< 20%,,
